This is a sample that favours compounds with a hit; in the whole collection about 5% have one here.
CSC inhib: cancer stem cell viability inhibitors, primary screen, luminescence. cancer stem cell-like cells viability. inhibition, % at 7.5 µM. actives 1.1% (n = 300,000). AID 2717, 2010; in the data active = inhibition above about 75%; inconclusive = no clear call, values can overlap the other calls; tested in HMLE shEcad cells
UPR XBP1 act: activators of adaptive XBP1 UPR arm, primary screen, cell-based, CHO-XBP1 luciferase reporter, luminescence, uHTS | IRE1-XBP1 UPR activation; percent of tunicamycin response, DMSO as zero | activation, % at 20 µM | actives 0.33% (n = 330,000) | AID 463104, 2010;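 active = versus positive control, 20 µM dose yields 30% or more activation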
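Assay system: IRE1-XBP1 luciferase reporter CHO line. Input: 1000 cells/well. Buffer or medium: F12 with 10% serum. Doses: 20 µM, 1% DMSO. Times: overnight seeding at 37 °C, 6 h compound treatment at 37 °C. Technique: Steady-Glo luciferase glow luminescence, 10 min after reagent addition.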
T cruzi repl: inhibitors of intracellular T. cruzi growth, primary screen, luminescence, NIH3T3 host cells; actives 1.4% (n = 300,000); inhibition, % (test concentration not listed); T. cruzi beta-gal in NIH3T3, 90 h;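 active = mean inhibition across valid replicates above about 55%, limit read from the data; inconclusive = mean below that limit but half or more replicates reach it; inactive = mean below it, under half of replicates reach it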;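 also: signal also drops with host cell toxicity which is not excluded here; higher percent means less beta-gal luminescence so fewer parasites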
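Assay system: NIH/3T3 host cells with β-galactosidase reporter T. cruzi; input: 5,000 host fibroblasts per well; compound: single 50 nL compound addition per well in DMSO; timing: ≥90 h infection period, 3 h prior cell attachment; measured by: GalScreen β-gal luminescence, detergent lysis, 60 min; evaluation: percent inhibition of parasite-derived β-gal signal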
UPR CHOP act: activators of apoptotic CHOP UPR arm, primary screen, cell-based, CHO-CHOP luciferase reporter, luminescence, uHTS. AID 449763, 2010. activation, % at 10 µM. actives 0.34% (n = 330,000). UPR activation; percent of tunicamycin response over DMSO baseline;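 active = at 10 µM dose, activation of 40% or more, normalized to positive control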
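Evaluation: % reporter activation, DMSO baseline versus tunicamycin full activation; System: CHO-CHOP luciferase reporter cell line; Input: 500 cells/well; Incubation: 6 h compound treatment, 37 °C; Measured by: Steady-Glo luciferase luminescence; Dosing: one dose, 10 µM in 0.5% DMSO; Buffer or medium: F12 medium, 10% FBS; Benchmarks: positive tunicamycin 10 µg/mL, negative DMSO alone.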
Beta apoptosis: inhibitors of cytokine-induced beta cell apoptosis, primary screen, luminescence. INS-1E cytokine-induced death, ATP luminescence, 48 h; percent of positive-control rescue, neutral wells zero. actives 0.8% (n = 300,000). protection from apoptosis, % (concentration not given with the values). AID 435005, 2010;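 active = Every replicate reaches about 75%, or at least half do and their mean reaches it too, limit read from the data; inconclusive = At least half of replicates reach the limit but their mean does not; inactive = Under half of replicates reach the limit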;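 also: higher means more ATP so stronger rescue from cytokine killing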
Mdm2 MdmX PPI: inhibitors of human Mdm2-MdmX association, primary screen, cell-based, luminescence, split luciferase, SaOS-2, uHTS | inhibition, % at 8 µM | Protein Mdm4 (Homo sapiens) + E3 ubiquitin-protein ligase Mdm2 (Homo sapiens), … | SaOS-2 split-luciferase Mdm2/MdmX complementation | actives 3% (n = 330,000);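 active = inhibition of at least 50% at 8 µM in the primary screen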
Target sequence (O15151 whole entry, looked up): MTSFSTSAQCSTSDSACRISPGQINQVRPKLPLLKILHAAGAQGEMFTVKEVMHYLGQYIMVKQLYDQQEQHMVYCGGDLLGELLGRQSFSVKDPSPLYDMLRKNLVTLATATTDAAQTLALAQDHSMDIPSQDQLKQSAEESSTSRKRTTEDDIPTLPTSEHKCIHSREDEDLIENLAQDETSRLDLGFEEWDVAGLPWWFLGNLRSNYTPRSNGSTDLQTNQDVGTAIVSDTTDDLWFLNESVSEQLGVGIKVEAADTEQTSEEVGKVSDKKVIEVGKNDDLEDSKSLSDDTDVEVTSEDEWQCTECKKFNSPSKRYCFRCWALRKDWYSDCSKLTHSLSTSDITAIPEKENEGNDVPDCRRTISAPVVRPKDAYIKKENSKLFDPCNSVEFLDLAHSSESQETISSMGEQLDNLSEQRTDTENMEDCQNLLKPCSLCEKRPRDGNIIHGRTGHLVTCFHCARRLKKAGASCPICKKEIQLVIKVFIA
Target sequence (Q00987 whole entry, looked up): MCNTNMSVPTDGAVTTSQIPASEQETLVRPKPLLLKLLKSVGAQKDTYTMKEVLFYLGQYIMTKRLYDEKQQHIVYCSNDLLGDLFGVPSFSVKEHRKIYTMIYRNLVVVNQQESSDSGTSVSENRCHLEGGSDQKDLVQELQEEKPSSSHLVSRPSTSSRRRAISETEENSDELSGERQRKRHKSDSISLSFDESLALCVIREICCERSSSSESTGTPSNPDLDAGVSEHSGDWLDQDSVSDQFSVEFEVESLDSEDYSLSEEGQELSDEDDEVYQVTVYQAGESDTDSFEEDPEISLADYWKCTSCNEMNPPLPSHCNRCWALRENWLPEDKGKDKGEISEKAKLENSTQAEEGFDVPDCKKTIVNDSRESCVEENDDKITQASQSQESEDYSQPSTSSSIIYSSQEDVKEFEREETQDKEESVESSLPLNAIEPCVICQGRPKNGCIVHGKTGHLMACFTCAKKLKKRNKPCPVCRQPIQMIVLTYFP
Of the large screens only hits and unclear results are named; the others gave an inactive call.

COc1ccccc1NC(=O)C(=O)N(c1cccnc1)C(C(=O)NC(C)(C)C)c1ccccc1F (centres undefined)	none
CC1CCN(C(=O)C(C)c2ccc([N+](=O)[O-])cc2)CC1 (centres undefined)	none
COc1ccc(NC(=O)c2ccc(COc3ccccc3OC)o2)cc1OC	none
Cn1c(C(C#N)C2=C(Cl)C(=O)N(c3ccccc3)C2=O)nc2ccccc21 (centres undefined)	none (no result: T cruzi repl)
CC1CC(C)C[N+](=C2C=C(N3CCCC3)CC(C)(C)C2)C1 (centres undefined)	T cruzi repl 58.6 (no result: CSC inhib, UPR XBP1 act, UPR CHOP act, Beta apoptosis, Mdm2 MdmX PPI)
Cc1ccc(C)c(S(=O)(=O)NCCC(=O)N2CCCC(C(N)=O)C2)c1 (centres undefined)	none (no result: CSC inhib, T cruzi repl)
O=C(O)Cn1cc(/C=C/[N+](=O)[O-])c2ccccc21	none
CCNC(=O)COc1ccc(-c2ccccc2)cc1	none
CCOc1ccc(N(CC(=O)NC(C(C)C)C(C)C)S(=O)(=O)c2ccc(OC)c(OC)c2)cc1	none
COc1ccc2sc(N(CCCN(C)C)C(=O)c3ccc(S(=O)(=O)N(C)Cc4ccccc4)cc3)nc2c1	T cruzi repl 55.2 (no result: Beta apoptosis)
O=C(Cn1cnc([N+](=O)[O-])n1)N/N=C/c1ccc(O)cc1O	CSC inhib 80 (no result: Beta apoptosis)
O=C(Nc1nccs1)c1ccc(COc2c(F)c(F)cc(F)c2F)o1	none (no result: T cruzi repl)
CCOC(=O)c1ccc(NC(=S)NN2CCN(C)CC2)cc1	T cruzi repl 57.5
COc1ccc(CNN2CCCCC2C(=O)Nc2ccc(OC)c(OCC(C)C)c2)cc1OC (centres undefined)	T cruzi repl 57.5
CC(C)C(=O)Nc1ccc(C(=O)NCc2cccnc2)cc1	Beta apoptosis 107
Cc1ccc2nsnc2c1S(=O)(=O)Nc1ccccc1C(=O)O	none
Cc1nc(NC(=O)c2ccccc2)sc1-c1csc(Nc2ccc(Cl)cc2)n1	none
Cc1c(C(=O)NCc2ccc3c(c2)OCO3)oc2ccc(S(=O)(=O)N3CCC(C)CC3)cc12	T cruzi repl 55.8
CN(Cc1cc([N+](=O)[O-])c2cccnc2c1O)C1CCCCC1	none
OCCOc1ccc(CN2CCCC(N3CCN(c4ccc(F)cc4)CC3)C2)cc1 (centres undefined)	none (no result: Beta apoptosis)
CCOC(=O)c1c(NC(=O)C[n+]2ccc(Cc3ccccc3)cc2)sc(C)c1C	T cruzi repl 59, Beta apoptosis 78
C[C@@H](C(=O)NC1CCCCC1)N1C(=O)N2CCc3c([nH]c4ccccc34)[C@@]2(C)C1=O	none
COc1ccc(CCNCc2ccc(OCc3ccc(Cl)nc3)c(OC)c2)cc1OC	T cruzi repl 57
CCN(CC)CCN(C(=O)c1ccc(S(=O)(=O)N(C)C2CCCCC2)cc1)c1nc2ccc(OC)cc2s1	T cruzi repl 64.6
CCN1CCN(c2ccc(S(=O)(=O)N3CCCCC3)cc2NC(=O)c2cccc(C(F)(F)F)c2)CC1	T cruzi repl 68
CC(=O)N(C(C)=O)c1ncnc2c1c(-c1ccc(Cl)cc1)nn2C(C)(C)C	T cruzi repl 61.1
C[C@@H](C(=O)NCCc1ccccc1)N1C(=O)N2CCc3c([nH]c4ccccc34)[C@@]2(C)C1=O	T cruzi repl 61.3
CCC(C)c1ccccc1NC(=O)c1cc2cccc([N+](=O)[O-])c2[nH]1 (centres undefined)	T cruzi repl 65.2
O=[N+]([O-])c1nn(-c2ccc3c(c2)OCCO3)n(O)c1=NCc1ccc(F)cc1	T cruzi repl 61
O=C1C(Cl)=C(N2CCCCC2)C(=O)C(Cl)=C1c1cnc(N2CCCCC2)s1	UPR CHOP act 128 (no result: CSC inhib, Beta apoptosis)
NC(=O)CC1C(=O)N(c2ccc(F)cc2)C(=O)N1NC(=O)CCc1ccccc1 (centres undefined)	none
COc1ccc(CC(=O)N(Cc2ccccc2)c2cccc(C)c2)cc1OC	none
CCN(CC)c1ccc(N=Cc2ccccc2[N+](=O)[O-])cc1	T cruzi repl 74, Beta apoptosis 100
Cn1c(N2CCOCC2)c(/C=N/OC(=O)c2cccnc2Cl)c2ccccc21	none (no result: CSC inhib, UPR XBP1 act, UPR CHOP act, Beta apoptosis, Mdm2 MdmX PPI)
Cc1cc(OCc2cc(C(=O)N3CCC(Oc4cccnc4)CC3)no2)cc(C)c1Cl	CSC inhib 77 (no result: Beta apoptosis)
COc1ccc(N(C(=O)Cn2nnc(-c3ccc(Cl)cc3)n2)C(C(=O)NCC2CCCO2)c2ccc(C)cc2)cc1 (centres undefined)	none
CSc1ccc(C(=O)N2CCC(CCC(=O)NCc3ccc(F)cc3)CC2)cc1	none (no result: CSC inhib, Beta apoptosis)
COc1ccc(NC(=O)CC2C(=O)N(CCc3ccccc3)C(=S)N2Cc2cccnc2)cc1 (centres undefined)	T cruzi repl 63
COc1cc(/C=N/NC(=O)c2cc(C34CC5CC(CC(C5)C3)C4)[nH]n2)ccc1O	CSC inhib 101
O=[N+]([O-])c1cc(C(F)(F)F)ccc1NCCCCNS(=O)(=O)c1ccc(Cl)cc1	Beta apoptosis 87.7 (no result: CSC inhib)
COc1cc(/C=N/Nc2nc(N3CCCC3)nc(N3CCCC3)n2)ccc1O	none
Cc1ccc(C)c(S(=O)(=O)N2CCN(C(=O)CCCc3c[nH]c4ccccc34)CC2)c1	T cruzi repl 64
Cc1cc(C(=O)N/N=C/c2ccc([N+](=O)[O-])s2)n[nH]1	T cruzi repl 57 (no result: CSC inhib, Beta apoptosis)
Oc1cccc(/C=N/NC(=S)Nc2cccnc2)c1O	Beta apoptosis 87 (no result: UPR XBP1 act, UPR CHOP act, Mdm2 MdmX PPI)
CC(Sc1nnc(-c2ccc(Cl)cc2)n1C)C(N)=O (centres undefined)	none (no result: Beta apoptosis)
COc1cc(/C=N/NC(=O)c2cc(-c3ccc4c(c3)OCO4)n[nH]2)ccc1O	CSC inhib 75
CCCOC(=O)c1ccc(Oc2cn[nH]c2-c2ccc(OC)cc2O)cc1	CSC inhib 103.7
COc1cc(NC(=O)c2ccccc2)ccc1NC(=O)c1cc2ccccc2o1	none
CC(C)Cc1ccc(CN2CCCC(NC(=O)c3ccnn3C)C2)cc1 (centres undefined)	none
CN(C)/C=C(\C#N)C(=O)N/N=C/c1ccc(Cl)cc1	none
NC(=O)c1c(-c2ccc(Cl)cc2Cl)csc1NC(=O)Cc1ccccc1	Beta apoptosis 96 (no result: UPR XBP1 act, UPR CHOP act, Mdm2 MdmX PPI)
CN(C)CCCN(C(=O)c1ccc(S(=O)(=O)N2CCOCC2)cc1)c1nc2ccc(F)cc2s1	T cruzi repl 64.9 (no result: Beta apoptosis)
O=C(NCc1cccnc1)c1ccc(NC(=O)c2ccc(Br)cc2)cc1	CSC inhib 85, Beta apoptosis 140
COc1ccc(CCNC(=S)NCc2ccc(Cl)c(Cl)c2)cc1OC	T cruzi repl 60
O=C(N/N=C/c1c[nH]c2ccccc12)C1CC1(c1ccccc1)c1ccccc1 (centres undefined)	CSC inhib 78.6
CCN(Cc1ccccc1)Cc1ccc(OCc2ccccc2)c(OC)c1	none
COc1cccc(CN2c3ccc(Br)cc3C(=O)CS2(=O)=O)c1	none (no result: T cruzi repl)
Cc1ccccc1-c1cc2c(nn1)-c1ccccc1C2=O	CSC inhib 107.9
O=C(CN1C(=O)C2C3C=CC(C3)C2C1=O)Nc1ccc(S(=O)(=O)N2CCCCC2)cc1 (centres undefined)	none
CN(CCCNC(=O)CSc1cc(=O)n(C)c2ccc(Cl)cc12)Cc1ccccc1	none
COc1ccc2[nH]c(C(=O)N3CCCN(Cc4ccc(F)cc4)CC3)cc2c1	T cruzi repl 60.4
O=C(CSc1nnc(C2CC2)n1C1CC1)c1cccs1	none (no result: T cruzi repl)
